Assay results reported in ChEMBL document CHEMBL4321877, “Development of Novel N-hydroxypyridone Derivatives as Potential Anti-Ischemic Stroke Agents” (J Med Chem, 2020).
The source made the active and inactive calls. The calls are words filed in the database; no cut-off is given here.

What was measured:
SH-SY5Y [1] = experiment: Cytotoxicity against human SH-SY5Y cells assessed as reduction in cell viability measured after 24 hrs by MTT assay; type: cell-based
Outline: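 SH-SY5Y cells (1:1 MEM/F12, 10% FBS) seeded 3 × 10^4 cells/well, grown 24 h, then exposed without insult for 24 h to 1.56–100 µM or to 1 and 10 µM (DMSO stock diluted in medium). MTT read at 490 nm; viability as % of untreated control.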

SH-SY5Y [2] = experiment: Neuroprotective activity against oxygen-glucose deprivation-induced morphological changes in human SH-SY5Y cells assessed as increase in cell number added immediately before OGD-challenge and measured after 24 hrs by microscopic analysis
SH-SY5Y [3] = experiment: (§1) Neuroprotective activity against oxygen-glucose deprivation-induced apoptosis in human SH-SY5Y cells assessed as necrotic cells at 4 uM preincubated for 2 hrs followed by OGD-challenge and measured after 24 hrs by Annexin V-FITC/propidium iodide staining-based flow cytometric method (reference value: 6.46%); type: functional
SH-SY5Y [4] = experiment: as §1, with “early apoptotic” for “necrotic”, “17.1%)” for “6.46%)”; type: functional
SH-SY5Y [5] = experiment: Neuroprotective activity against oxygen-glucose deprivation-induced morphological changes in human SH-SY5Y cells assessed as suppression of bright cell body appearance preincubated for 2 hrs followed by OGD-challenge and measured after 24 hrs by microscopic analysis; type: functional, cell-based
Outline: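 SH-SY5Y cells treated immediately before 2 h OGD (glucose/serum-free, hypoxia chamber, 37 °C), then reoxygenated; morphology (neurites, cell body, cell number) inspected by light microscopy 24 h after insult.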

[6] = Half life in mouse liver microsomes at 1 uM in presence of NADPH by LC-MS/MS analysis; type: ADME, Microsome
Rattus norvegicus [7] = experiment: Neuroprotective activity in Sprague-Dawley rat model of middle cerebral artery occlusion-induced ischemia-reperfusion injury assessed as reduction in disease severity score at 1 mg/kg, iv measured 24 hrs post-reperfusion; type: functional, organism-based
Outline: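 Male Sprague-Dawley rats anesthetized with chloral hydrate (400 mg/kg i.p.); left MCA occluded by intraluminal nylon suture for 2 h, then withdrawn. Compound in 0.9% saline given by tail vein immediately after reperfusion; body temperature held at 37.0 ± 0.5 °C. mNSS scored 24 h later; n = 15–18, mean ± SEM.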

Rattus norvegicus [8] = experiment: Neuroprotective activity in iv dosed Sprague-Dawley rat model of middle cerebral artery occlusion-induced ischemia-reperfusion injury assessed as concentration required to reduce infarction volume to < 26% by TTC staining based assay; type: functional
Outline: (§2)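 Male Sprague-Dawley rats under chloral hydrate (400 mg/kg, i.p.); nylon monofilament through the left internal carotid artery occluded the MCA origin for 2 h, then was withdrawn for reperfusion. Drug in 0.9% saline was injected via the tail vein immediately after reperfusion. After 24 h, 2 mm coronal sections were stained with 1% TTC at 37 °C for 15 min and fixed in 4% paraformaldehyde. Infarct % = (normal hemisphere − non-infarcted ischemic hemisphere)/normal hemisphere ×100. n=15-18, mean ± SEM.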

HT-22 = experiment: Neuroprotective activity against glutamate-induced cell death in mouse HT22 cells assessed as increase in cell viability up to 4 uM preincubated for 2 hrs followed by glutamate-challenge and measured after 24 hrs by MTT assay; type: functional, cell-based
Outline: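 HT22 mouse hippocampal cells (DMEM, 10% FBS) seeded 5×10^4 cells/ml and grown 12 h. Compound added for 2 h, then 10 mM L-glutamic acid hydrochloride for 24 h. Viability by MTT at 490 nm as % of control; mean ± SD, n = 3.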

SH-SY5Y [9] = experiment: Neuroprotective activity against oxygen-glucose deprivation-induced morphological changes in human SH-SY5Y cells assessed as suppression of neurite disappearance […] and measured after 24 hrs by microscopic analysis; type: functional, cell-based
MRC5 = experiment: Cytotoxicity against human MRC5 cells assessed as reduction in cell viability measured after 72 hrs by CCK8 assay; type: cell-based; conditions: MRC5, 72 h
Outline: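 MRC-5 cells grown in MEM with 10% FBS, NEAA, 5% CO2 at 37 °C; seeded 7000 cells/well, treated at several concentrations for 72 h. Viability by CCK-8 absorbance at 450 nm, expressed as % of vehicle-treated cells; IC50 reported as mean ± SD.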

[10] = Solubility of the compound in […] incubated for 24 hrs by HPLC analysis; type: physicochemical
SH-SY5Y [11] = experiment: Neuroprotective activity against H2O2-induced cell death in human SH-SY5Y cells assessed as cell viability at 1 to 4 uM preincubated for 2 hrs followed by H2O2-challenge by MTT assay (reference value: 45.73%); type: functional
SH-SY5Y [12] = experiment: as §1, with “viable” for “necrotic”, “48.2%)” for “6.46%)”; type: functional; conditions: read-out: Activity
SH-SY5Y [13] = experiment: Neuroprotective activity against oxygen-glucose deprivation-induced morphological changes in human SH-SY5Y cells assessed as suppression of cell shrinkage […] and measured after 24 hrs by microscopic analysis; type: functional, cell-based
[14] = molecular target: Voltage-gated inwardly rectifying potassium channel KCNH2 (Homo sapiens, UniProt Q12809); experiment: Inhibition of human ERG stably expressed in CHO cells at -80 mV by automated Qpatch electrophysiological assay; type: cell-based
Rattus norvegicus [15] = experiment: Neuroprotective activity in Sprague-Dawley rat model of middle cerebral artery occlusion-induced ischemia-reperfusion injury assessed as infarction volume at 0.3 mg/kg, iv by TTC staining based assay (reference value: 39%); type: functional; outline: as §2
SH-SY5Y [16] = experiment: as §1, with “late apoptotic” for “necrotic”, “28.2%)” for “6.46%)”; type: functional
Rattus norvegicus [17] = experiment: Neuroprotective activity in Sprague-Dawley rat model of middle cerebral artery occlusion-induced ischemia-reperfusion injury assessed as infarction volume at 1 mg/kg, iv by TTC staining based assay (reference value: 39%); type: functional; outline: as §2
Rattus norvegicus [18] = experiment: Neuroprotective activity in Sprague-Dawley rat model of middle cerebral artery occlusion-induced ischemia-reperfusion injury assessed as infarction volume at 3 mg/kg, iv by TTC staining based assay (reference value: 39%); type: functional; outline: as §2

Chain of Voltage-gated inwardly rectifying potassium channel KCNH2 (Q12809 whole entry, the tested form may be a part): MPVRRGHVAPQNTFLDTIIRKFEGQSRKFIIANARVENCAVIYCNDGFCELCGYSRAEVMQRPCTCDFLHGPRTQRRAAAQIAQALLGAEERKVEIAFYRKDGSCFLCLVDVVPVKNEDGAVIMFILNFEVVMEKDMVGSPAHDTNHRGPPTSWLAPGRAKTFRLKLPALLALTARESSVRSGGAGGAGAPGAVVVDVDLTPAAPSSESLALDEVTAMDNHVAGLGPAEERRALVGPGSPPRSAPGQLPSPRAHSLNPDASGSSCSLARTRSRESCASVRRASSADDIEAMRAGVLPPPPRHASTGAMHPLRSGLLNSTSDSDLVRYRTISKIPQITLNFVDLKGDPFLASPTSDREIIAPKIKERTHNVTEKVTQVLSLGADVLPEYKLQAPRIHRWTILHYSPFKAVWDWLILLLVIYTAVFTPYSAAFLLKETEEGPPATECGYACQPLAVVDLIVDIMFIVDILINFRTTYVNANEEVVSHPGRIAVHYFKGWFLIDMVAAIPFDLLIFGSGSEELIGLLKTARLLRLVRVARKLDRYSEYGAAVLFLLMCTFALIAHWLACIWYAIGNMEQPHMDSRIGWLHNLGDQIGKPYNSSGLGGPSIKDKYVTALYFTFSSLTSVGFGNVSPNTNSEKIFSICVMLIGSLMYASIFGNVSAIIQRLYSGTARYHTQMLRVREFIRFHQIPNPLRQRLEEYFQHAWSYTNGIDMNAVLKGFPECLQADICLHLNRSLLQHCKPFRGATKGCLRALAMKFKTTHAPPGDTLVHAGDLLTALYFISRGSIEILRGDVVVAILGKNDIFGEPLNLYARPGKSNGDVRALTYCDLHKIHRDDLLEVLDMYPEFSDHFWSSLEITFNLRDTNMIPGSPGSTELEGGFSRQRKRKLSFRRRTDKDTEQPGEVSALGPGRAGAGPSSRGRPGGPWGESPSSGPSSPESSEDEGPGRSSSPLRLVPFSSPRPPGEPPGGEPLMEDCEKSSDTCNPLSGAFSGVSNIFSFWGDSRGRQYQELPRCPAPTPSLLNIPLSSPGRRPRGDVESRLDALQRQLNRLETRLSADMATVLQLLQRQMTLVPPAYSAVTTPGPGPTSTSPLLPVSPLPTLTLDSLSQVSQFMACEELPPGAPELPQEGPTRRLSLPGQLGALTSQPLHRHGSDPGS

## Cc1cc([C@@H]2C[C@@H]3CC[C@H]2C3)n(O)c(=O)c1.NCCO
SH-SY5Y [1]
  IC50: > 100 µM
SH-SY5Y [2]
  Activity: Active
SH-SY5Y [3]
  Activity: 4.87%
SH-SY5Y [4]
  Activity: 9.36%
SH-SY5Y [5]
  Activity: Active
[6]
  half-life at 1 µM: 1.53 h
Rattus norvegicus [7]
  Activity: Active
Rattus norvegicus [8]
  Activity: 0.3 mg/kg
HT-22
  Activity: Active
SH-SY5Y [9]
  Activity: Active
MRC5
  IC50: 23.6 µM
[10]
  solubility at 24 h: 10.9 mg/mL
SH-SY5Y [11]
  Activity: <=80%
SH-SY5Y [12]
  viability at 4 µM: 69.8%
SH-SY5Y [13]
  Activity: Active
[14]
  IC50: > 40 µM
Rattus norvegicus [15]
  Activity: 25%
SH-SY5Y [16]
  Activity: 16%
Rattus norvegicus [17]
  Activity: 23%

## Cc1cc(C2CCCCC2)n(O)c(=O)c1.NCCO [CICLOPIROX OLAMINE]
SH-SY5Y [1]
  IC50: > 100 µM
[6]
  half-life at 1 µM: 0.886 h
Rattus norvegicus [8]
  Activity: 3 mg/kg
Rattus norvegicus [18]
  Activity: 26%
MRC5
  IC50: 23.5 µM
[10]; buffer, 24 h
  solubility: 6.82 mg/mL
SH-SY5Y [11]
  Activity: <=80%
[14]
  IC50: > 40 µM
